In ChEMBL document CHEMBL1687843, “Detection of NDM-1-producing Klebsiella pneumoniae in Kenya” (2011):
Values after ≈ are worked out from the molar mass of the structure shown. Active and inactive are the calls of the source. The calls are words filed in the database; no cut-off is given here.

Tests used:
Klebsiella pneumoniae [1] = experiment: Antibacterial activity against carbapenem-resistant Klebsiella pneumoniae isolate 4 expressing beta-lactamase NDM-1 obtained from urine of patient by liquid microdilution method; type: functional; conditions: for MIC: isolate 4, Urine
Method in brief: (§1)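 Liquid broth microdilution at 37°C gives the MIC against each clinical isolate; results are interpreted per CLSI guidelines.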

Klebsiella pneumoniae [2] = experiment: Antibacterial activity against carbapenem-resistant Klebsiella pneumoniae isolate 1 expressing beta-lactamase NDM-1 obtained from urine of patient by Etest; type: functional; conditions: for MIC: isolate 1, Urine
Method in brief: (§2)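 Etest strips on Mueller-Hinton agar at 37°C give the MIC against each clinical isolate; susceptibility is interpreted per CLSI guidelines.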

Klebsiella pneumoniae [3] = experiment: Antibacterial activity against carbapenem-resistant Klebsiella pneumoniae isolate 3 expressing beta-lactamase NDM-1 obtained from urine of patient by Etest; type: functional; conditions: for MIC: isolate 3, Urine; method in brief: as §2
Klebsiella pneumoniae [4] = experiment: Antibacterial activity against carbapenem-resistant Klebsiella pneumoniae isolate 7 expressing beta-lactamase NDM-1 obtained from urine of patient by liquid microdilution method; type: functional; conditions: for MIC: isolate 7, Urine; method in brief: as §1
Klebsiella pneumoniae [5] = experiment: Antibacterial activity against carbapenem-resistant Klebsiella pneumoniae isolate 6 expressing beta-lactamase NDM-1 obtained from urethral pus of patient by liquid microdilution method; conditions: for MIC: isolate 6, Urethral pus
Klebsiella pneumoniae [6] = experiment: Antibacterial activity against carbapenem-resistant Klebsiella pneumoniae isolate 6 expressing beta-lactamase NDM-1 obtained from urethral pus of patient by Etest; conditions: for MIC: isolate 6, Urethral pus
Klebsiella pneumoniae [7] = experiment: Antibacterial activity against carbapenem-resistant Klebsiella pneumoniae isolate 3 expressing beta-lactamase NDM-1 obtained from urine of patient by liquid microdilution method; type: functional; conditions: for MIC: isolate 3, Urine; method in brief: as §1
Klebsiella pneumoniae [8] = experiment: Antibacterial activity against carbapenem-resistant Klebsiella pneumoniae isolate 1 expressing beta-lactamase NDM-1 obtained from urine of patient by liquid microdilution method; type: functional; conditions: for MIC: isolate 1, Urine; method in brief: as §1
Klebsiella pneumoniae [9] = experiment: Antibacterial activity against carbapenem-resistant Klebsiella pneumoniae isolate 4 expressing beta-lactamase NDM-1 obtained from urine of patient by Etest; type: functional; conditions: for MIC: isolate 4, Urine; method in brief: as §2
Klebsiella pneumoniae [10] = experiment: Antibacterial activity against carbapenem-resistant Klebsiella pneumoniae isolate 2 expressing beta-lactamase NDM-1 obtained from urine of patient by Etest; type: functional; conditions: for MIC: isolate 2, Urine; method in brief: as §2
Klebsiella pneumoniae [11] = experiment: Antibacterial activity against carbapenem-resistant Klebsiella pneumoniae isolate 5 expressing beta-lactamase NDM-1 obtained from urine of patient by Etest; type: functional; conditions: for MIC: isolate 5, Urine; method in brief: as §2
Klebsiella pneumoniae [12] = experiment: Antibacterial activity against carbapenem-resistant Klebsiella pneumoniae isolate 5 expressing beta-lactamase NDM-1 obtained from urine of patient by liquid microdilution method; type: functional; conditions: for MIC: isolate 5, Urine; method in brief: as §1
Klebsiella pneumoniae [13] = experiment: Antibacterial activity against carbapenem-resistant Klebsiella pneumoniae isolate 2 expressing beta-lactamase NDM-1 obtained from urine of patient by liquid microdilution method; type: functional; conditions: for MIC: isolate 2, Urine; method in brief: as §1
Klebsiella pneumoniae [14] = experiment: Antibacterial activity against carbapenem-resistant Klebsiella pneumoniae isolate 7 expressing beta-lactamase NDM-1 obtained from urine of patient by Etest; type: functional; conditions: for MIC: isolate 7, Urine; method in brief: as §2
Escherichia coli [15] = experiment: Antimicrobial activity against Escherichia coli J53; type: functional
Method in brief: (§3)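 Strains: azide-resistant E. coli J53 recipient and its transconjugant. The transconjugant came from conjugation with K. pneumoniae Kp7 donor, selected on ceftazidime (30 µg/ml) plus azide (100 µg/ml). MICs were by Etest on Mueller-Hinton agar and by liquid microdilution at 37°C, interpreted per CLSI.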

Escherichia coli [16] = experiment: Antimicrobial activity against Escherichia coli J53 harboring Klebsiella pneumoniae Kp7 beta-lactamase NDM-1; type: functional; method in brief: as §3

Structure (SMILES)	Activity (Klebsiella pneumoniae [1])	Activity (Klebsiella pneumoniae [2])	Activity (Klebsiella pneumoniae [3])	Activity (Klebsiella pneumoniae [4])	MIC (Klebsiella pneumoniae [1]) [µg/mL]	MIC (Klebsiella pneumoniae [2]) [µg/mL]	MIC (Klebsiella pneumoniae [3]) [µg/mL]	MIC (Klebsiella pneumoniae [4]) [µg/mL]	MIC (Klebsiella pneumoniae [5]) [µg/mL]	MIC (Klebsiella pneumoniae [6]) [µg/mL]	MIC (Klebsiella pneumoniae [7]) [µg/mL]	MIC (Klebsiella pneumoniae [8]) [µg/mL]	MIC (Klebsiella pneumoniae [9]) [µg/mL]	MIC (Escherichia coli [15]) [µg/mL]	MIC (Klebsiella pneumoniae [10]) [µg/mL]	MIC (Klebsiella pneumoniae [11]) [µg/mL]	MIC (Klebsiella pneumoniae [12]) [µg/mL]	MIC (Escherichia coli [16]) [µg/mL]	MIC (Klebsiella pneumoniae [13]) [µg/mL]	MIC (Klebsiella pneumoniae [14]) [µg/mL]	further results
C[C@@H]1O[C@@H]1P(=O)(O)O	inactive	inactive	inactive	inactive	–	–	–	–	–	–	–	–	–	–	–	–	–	–	–	–	Activity (Klebsiella pneumoniae [5]): inactive; Activity (Klebsiella pneumoniae [6]): inactive; Activity (Klebsiella pneumoniae [7]): inactive; Activity (Klebsiella pneumoniae [8]): inactive; Activity (Klebsiella pneumoniae [9]): inactive; Activity (Klebsiella pneumoniae [10]): inactive; Activity (Klebsiella pneumoniae [11]): inactive; Activity (Klebsiella pneumoniae [12]): inactive; Activity (Klebsiella pneumoniae [13]): inactive; Activity (Klebsiella pneumoniae [14]): inactive
O=C(N[C@H](CO)[C@H](O)c1ccc([N+](=O)[O-])cc1)C(Cl)Cl	inactive	inactive	inactive	inactive	–	–	–	–	–	–	–	–	–	–	–	–	–	–	–	–	Activity (Klebsiella pneumoniae [5]): inactive; Activity (Klebsiella pneumoniae [6]): inactive; Activity (Klebsiella pneumoniae [7]): inactive; Activity (Klebsiella pneumoniae [8]): inactive; Activity (Klebsiella pneumoniae [9]): inactive; Activity (Klebsiella pneumoniae [10]): inactive; Activity (Klebsiella pneumoniae [11]): inactive; Activity (Klebsiella pneumoniae [12]): inactive; Activity (Klebsiella pneumoniae [13]): inactive; Activity (Klebsiella pneumoniae [14]): inactive
O=C1CN(/N=C/c2ccc([N+](=O)[O-])o2)C(=O)N1	inactive	inactive	inactive	inactive	–	–	–	–	–	–	–	–	–	–	–	–	–	–	–	–	Activity (Klebsiella pneumoniae [5]): inactive; Activity (Klebsiella pneumoniae [6]): inactive; Activity (Klebsiella pneumoniae [7]): inactive; Activity (Klebsiella pneumoniae [8]): inactive; Activity (Klebsiella pneumoniae [9]): inactive; Activity (Klebsiella pneumoniae [10]): inactive; Activity (Klebsiella pneumoniae [11]): inactive; Activity (Klebsiella pneumoniae [12]): inactive; Activity (Klebsiella pneumoniae [13]): inactive; Activity (Klebsiella pneumoniae [14]): inactive
C[C@@H](O)[C@H]1C(=O)N2C(C(=O)O)=C(S[C@@H]3CN[C@H](CNS(N)(=O)=O)C3)[C@H](C)[C@H]12 [DORIPENEM]	–	–	–	–	> 32	> 32	> 32	> 32	> 32	> 32	> 32	> 32	> 32	0.12 (≈ 0.285 µM)	> 32	> 32	> 32	1.5 (≈ 3.57 µM)	> 32	> 32	–
C[C@@H](O)[C@H]1C(=O)N2C(C(=O)O)=C(S[C@@H]3CN[C@H](C(=O)Nc4cccc(C(=O)O)c4)C3)[C@H](C)[C@H]12 [ERTAPENEM]	–	–	–	–	> 32	> 32	> 32	> 32	> 32	> 32	> 32	> 32	> 32	0.12 (≈ 0.252 µM)	> 32	> 32	> 32	1.5 (≈ 3.15 µM)	> 32	> 32	–
C[C@@H](O)[C@H]1C(=O)N2C(C(=O)O)=C(SCCNC=N)C[C@H]12 [IMIPENEM ANHYDROUS]	–	–	–	–	> 32	> 32	> 32	> 32	> 32	> 32	> 32	> 32	> 32	0.12 (≈ 0.401 µM)	> 32	> 32	> 32	4 (≈ 13.4 µM)	> 32	> 32	–
C[C@@H](O)[C@H]1C(=O)N2C(C(=O)O)=C(S[C@@H]3CN[C@H](C(=O)N(C)C)C3)[C@H](C)[C@H]12 [MEROPENEM]	–	–	–	–	> 32	> 32	> 32	> 32	> 32	> 32	> 32	> 32	> 32	0.12 (≈ 0.313 µM)	> 32	> 32	> 32	1.5 (≈ 3.91 µM)	> 32	> 32	–
CO[C@H]1/C=C/O[C@@]2(C)Oc3c(C)c(O)c4c(O)c(c(/C=N/N5CCN(C)CC5)c(O)c4c3C2=O)NC(=O)/C(C)=C\C=C\[C@H](C)[C@H](O)[C@@H](C)[C@@H](O)[C@@H](C)[C@H](OC(C)=O)[C@@H]1C [RIFAMPIN]	–	–	–	–	> 32	> 32	> 32	> 32	> 32	> 32	> 32	> 32	> 32	–	> 32	> 32	> 32	–	> 32	> 32	–
CN(C)c1cc(NC(=O)CNC(C)(C)C)c(O)c2c1C[C@H]1C[C@H]3[C@H](N(C)C)C(O)=C(C(N)=O)C(=O)[C@@]3(O)C(O)=C1C2=O [TIGECYCLINE]	–	–	–	–	–	0.5 (≈ 0.854 µM)	0.5 (≈ 0.854 µM)	–	–	0.5 (≈ 0.854 µM)	–	–	0.5 (≈ 0.854 µM)	–	0.5 (≈ 0.854 µM)	0.5 (≈ 0.854 µM)	–	–	–	0.5 (≈ 0.854 µM)	–
